Measured values taken from ChEMBL document CHEMBL3120154, “2-[N-Alkyl(R-phenyl)-aminomethyl]-3-phenyl-7-trifluoromethylquinoxalines as anticancer agents inhibitors of folate enzymes” (Eur J Med Chem, 2014).

Columns and labels:
NCI/ADR-RES = assay: Cytotoxicity against human NCI/ADR-RES cells at 10^-4 M after 48 hrs by SRB assay; type: functional; settings: read-out: GI
Procedure, shortened: (§1)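 Run in the NCI 60-cell-line screen after a three-line prescreen. Cells got a 48 h drug exposure; viability/growth was estimated with the sulforhodamine B protein assay. Growth inhibition (I%) was recorded at 100, 10, 1, 0.1 and 0.01 micromolar. Percent growth is relative to untreated control cells, and negative values indicate cell kill.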

COLO 205 = assay: Cytotoxicity against human COLO205 cells at 10^-4 M after 48 hrs by SRB assay; type: functional; settings: COLO 205, 48 h, read-out: GI
Procedure, shortened: (§2)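 Run by NCI on its 60-line human tumor cell panel, after a three-cell-line prescreen. Cells were exposed to drug for 48 h over a 5-log range: 100, 10, 1, 0.1 and 0.01 micromolar. Growth was estimated by sulforhodamine B (SRB) protein staining. Percent growth inhibition (I%) was recorded at each concentration relative to untreated control cells.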

NCI-H460 = assay: Cytotoxicity against human NCI-H460 cells assessed as cell growth at 10^-4 M after 48 hrs by alamar blue assay relative to untreated control; type: functional; settings: NCI-H460, 48 h, read-out: Activity
Procedure, shortened: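 Three-cell-line prescreen. Each line was inoculated and preincubated on a microtiter plate, then the agent was added at a single concentration (10^-4 or 10^-5 M) and incubated 48 h. Endpoint was measured with alamar blue, and growth is reported as a percentage of untreated control cells.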

[1] = Cytotoxicity against human UO31 cells at 10^-4 M after 48 hrs by SRB assay; type: functional; settings: UO-31, 48 h, read-out: GI
Procedure, shortened: (§3)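 Second-stage screen in the 60-cell-line human tumor panel at NCI, over a 5-log range (100, 10, 1, 0.1, 0.01 micromolar). Cells were exposed to drug for 48 h and growth was estimated with a sulforhodamine B protein stain. The value is percent growth inhibition at each concentration.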

[2] = Cytotoxicity against human EKVX cells at 10^-4 M after 48 hrs by SRB assay; type: functional; settings: read-out: GI; procedure, shortened: as §2
Dihydrofolate reductase = biological target: T1, Dihydrofolate reductase (Homo sapiens, UniProt P00374); assay: Competitive inhibition of human dihydrofolate reductase by spectrophotometry
T1 sequence (P00374 whole entry): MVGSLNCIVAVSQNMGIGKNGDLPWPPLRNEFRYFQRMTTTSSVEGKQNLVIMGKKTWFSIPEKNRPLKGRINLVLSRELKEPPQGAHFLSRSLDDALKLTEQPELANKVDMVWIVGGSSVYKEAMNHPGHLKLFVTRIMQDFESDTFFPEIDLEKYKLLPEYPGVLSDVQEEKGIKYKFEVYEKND

A498 = assay: Cytotoxicity against human A498 cells at 10^-4 M after 48 hrs by SRB assay; type: functional; settings: A498, 48 h, read-out: GI; procedure, shortened: as §2
DU-145 = assay: Cytotoxicity against human DU145 cells at 10^-4 M after 48 hrs by SRB assay; type: functional; settings: DU-145, 48 h, read-out: GI; procedure, shortened: as §2
OVCAR-3 = assay: Cytotoxicity against human OVCAR3 cells at 10^-4 M after 48 hrs by SRB assay; type: functional; settings: OVCAR-3, 48 h, read-out: GI; procedure, shortened: as §1
T47D = assay: Cytotoxicity against human T47D cells at 10^-4 M after 48 hrs by SRB assay; type: functional; settings: read-out: GI; procedure, shortened: as §3
RXF 393 = assay: Cytotoxicity against human RXF393 cells at 10^-4 M after 48 hrs by SRB assay; type: functional; settings: RXF 393, 48 h, read-out: GI; procedure, shortened: as §3
NCI-H522 = assay: Cytotoxicity against human NCI-H522 cells at 10^-4 M after 48 hrs by SRB assay; type: functional; settings: NCI-H522, 48 h, read-out: GI; procedure, shortened: as §1
HOP-62 = assay: Cytotoxicity against human HOP62 cells at 10^-4 M after 48 hrs by SRB assay; type: functional; settings: HOP-62, 48 h, read-out: GI; procedure, shortened: as §2
786-0 = assay: Cytotoxicity against human 786-0 cells at 10^-4 M after 48 hrs by SRB assay; type: functional; settings: 786-0, 48 h, read-out: GI; procedure, shortened: as §2
PC-3 = assay: Cytotoxicity against human PC3 cells at 10^-4 M after 48 hrs by SRB assay; type: functional; settings: PC-3, 48 h, read-out: GI; procedure, shortened: as §3
MDA-MB-435 = assay: Cytotoxicity against human MDA-MB-435 cells at 10^-4 M after 48 hrs by SRB assay; type: functional; settings: MDA-MB-435, 48 h, read-out: GI; procedure, shortened: as §1
Malme-3M = assay: Cytotoxicity against human MALME-3M cells at 10^-4 M after 48 hrs by SRB assay; type: functional; settings: read-out: GI; procedure, shortened: as §1
TK-10 = assay: Cytotoxicity against human TK10 cells at 10^-4 M after 48 hrs by SRB assay; type: functional; settings: TK-10, 48 h, read-out: GI; procedure, shortened: as §3
SK-OV-3 = assay: Cytotoxicity against human SKOV3 cells at 10^-4 M after 48 hrs by SRB assay; type: functional; settings: SK-OV-3, 48 h, read-out: GI; procedure, shortened: as §3
SNB-75 = assay: Cytotoxicity against human SNB75 cells at 10^-4 M after 48 hrs by SRB assay; type: functional; settings: SNB-75, 48 h, read-out: GI; procedure, shortened: as §3
HCT-116 = assay: Cytotoxicity against human HCT116 cells at 10^-4 M after 48 hrs by SRB assay; type: functional; settings: HCT-116, 48 h, read-out: GI; procedure, shortened: as §2
SF-539 = assay: Cytotoxicity against human SF539 cells at 10^-4 M after 48 hrs by SRB assay; type: functional; settings: SF-539, 48 h, read-out: GI; procedure, shortened: as §3
[3] = Cytotoxicity against human OVCAR4 cells at 10^-4 M after 48 hrs by SRB assay; type: functional; settings: OVCAR-4, 48 h, read-out: GI; procedure, shortened: as §3
SNB-19 = assay: Cytotoxicity against human SNB19 cells at 10^-4 M after 48 hrs by SRB assay; type: functional; settings: SNB-19, 48 h, read-out: GI; procedure, shortened: as §3
MDA-MB-231 = assay: Cytotoxicity against human MDA-MB-231 cells at 10^-4 M after 48 hrs by SRB assay; type: functional; settings: MDA-MB-231, 48 h, read-out: GI; procedure, shortened: as §1
SF-268 = assay: Cytotoxicity against human SF268 cells at 10^-4 M after 48 hrs by SRB assay; type: functional; settings: SF-268, 48 h, read-out: GI; procedure, shortened: as §3
HOP-92 = assay: Cytotoxicity against human HOP92 cells at 10^-4 M after 48 hrs by SRB assay; type: functional; settings: HOP-92, 48 h, read-out: GI; procedure, shortened: as §2
NCI-H226 = assay: Cytotoxicity against human NCI-H226 cells at 10^-4 M after 48 hrs by SRB assay; type: functional; settings: NCI-H226, 48 h, read-out: GI; procedure, shortened: as §1
CCRF-CEM = assay: Cytotoxicity against human CCRF-CEM cells at 10^-4 M after 48 hrs by SRB assay; type: functional; settings: read-out: GI; procedure, shortened: as §2
HL-60(TB) = assay: Cytotoxicity against human HL-60(TB) cells at 10^-4 M after 48 hrs by SRB assay; type: functional; settings: HL-60, 48 h, read-out: GI
Procedure, shortened: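 NCI 60-human-tumour-cell-line screen run over a 5-log dose range (100, 10, 1, 0.1 and 0.01 µM). Cells were exposed to drug for 48 h. Growth was estimated by sulforhodamine B protein staining. Values are percent growth inhibition at each concentration, relative to untreated control cells.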

Structure (SMILES)	inhibition of growth at 100 µM (NCI/ADR-RES) [%]	inhibition of growth at 100 µM (COLO 205) [%]	growth at 100 µM (NCI-H460) [%]	inhibition of growth at 100 µM [1] [%]	inhibition of growth at 100 µM [2] [%]	Ki (Dihydrofolate reductase) [µM]	inhibition of growth at 100 µM (A498) [%]	inhibition of growth at 100 µM (DU-145) [%]	inhibition of growth at 100 µM (OVCAR-3) [%]	inhibition of growth at 100 µM (T47D) [%]	inhibition of growth at 100 µM (RXF 393) [%]	inhibition of growth at 100 µM (NCI-H522) [%]	inhibition of growth at 100 µM (786-0) [%]	inhibition of growth at 100 µM (PC-3) [%]	inhibition of growth at 100 µM (MDA-MB-435) [%]	inhibition of growth at 100 µM (TK-10) [%]	inhibition of growth at 100 µM (SK-OV-3) [%]	inhibition of growth at 100 µM (SNB-75) [%]	inhibition of growth at 100 µM (HCT-116) [%]	inhibition of growth at 100 µM (SF-539) [%]	also measured
C#CCN(Cc1nc2cc(C(F)(F)F)ccc2nc1-c1ccccc1)c1ccc(OC(F)(F)F)cc1	< 40	73	7	70	89	4	87	75	88	70	67	125	46	77	86	64	< 40	< 40	99	161	inhibition of growth at 100 µM (HOP-62): 48%; inhibition of growth at 100 µM (Malme-3M): < 40%; inhibition of growth at 100 µM [3]: < 40%; inhibition of growth at 100 µM (SNB-19): < 40%; inhibition of growth at 100 µM (MDA-MB-231): 81%; inhibition of growth at 100 µM (SF-268): 63%; inhibition of growth at 100 µM (HOP-92): 109%
C#CCN(Cc1nc2cc(C(F)(F)F)ccc2nc1-c1ccccc1)c1ccc(F)cc1	108	126	6	83	120	8	104	82	94	90	89	93	132	92	87	123	93	54	94	96	inhibition of growth at 100 µM (NCI-H226): 71%; inhibition of growth at 100 µM (CCRF-CEM): 94%; inhibition of growth at 100 µM (Malme-3M): 129%; inhibition of growth at 100 µM (HL-60(TB)): 92%; inhibition of growth at 100 µM [3]: 87%; inhibition of growth at 100 µM (SNB-19): 84%; inhibition of growth at 100 µM (MDA-MB-231): 129%; inhibition of growth at 100 µM (SF-268): 82%; inhibition of growth at 100 µM (HOP-92): 106%
C#CCN(Cc1nc2cc(C(F)(F)F)ccc2nc1-c1ccccc1)c1ccc(F)c(F)c1	67	75	18	73	123	8	78	78	116	61	103	85	44	78	81	48	< 40	< 40	77	96	inhibition of growth at 100 µM (NCI-H226): 51%; inhibition of growth at 100 µM (HOP-62): < 40%; inhibition of growth at 100 µM (CCRF-CEM): 98%; inhibition of growth at 100 µM (HL-60(TB)): 79%; inhibition of growth at 100 µM [3]: < 40%; inhibition of growth at 100 µM (SNB-19): 52%; inhibition of growth at 100 µM (MDA-MB-231): 90%; inhibition of growth at 100 µM (SF-268): 91%; inhibition of growth at 100 µM (HOP-92): 63%
CCN(Cc1nc2cc(C(F)(F)F)ccc2nc1-c1ccccc1)c1ccc(OC)c(OC)c1	84	92	0	145	112	4	180	173	194	120	179	164	191	185	183	109	83	115	199	176	inhibition of growth at 100 µM (NCI-H226): 179%; inhibition of growth at 100 µM (HOP-62): 195%; inhibition of growth at 100 µM (CCRF-CEM): 146%; inhibition of growth at 100 µM (HL-60(TB)): 153%; inhibition of growth at 100 µM [3]: 76%; inhibition of growth at 100 µM (SNB-19): 148%; inhibition of growth at 100 µM (MDA-MB-231): 174%; inhibition of growth at 100 µM (SF-268): 99%; inhibition of growth at 100 µM (HOP-92): 184%
C#CCN(Cc1nc2cc(C(F)(F)F)ccc2nc1-c1ccccc1)c1ccc(C)cc1	195	177	17	167	56	6	157	40	164	172	137	134	184	58	149	181	191	180	189	77	inhibition of growth at 100 µM (NCI-H226): 145%; inhibition of growth at 100 µM (HOP-62): 199%; inhibition of growth at 100 µM (CCRF-CEM): < 40%; inhibition of growth at 100 µM (Malme-3M): 160%; inhibition of growth at 100 µM (HL-60(TB)): 105%; inhibition of growth at 100 µM [3]: 200%; inhibition of growth at 100 µM (SNB-19): 163%; inhibition of growth at 100 µM (MDA-MB-231): 163%; inhibition of growth at 100 µM (SF-268): 76%; inhibition of growth at 100 µM (HOP-92): 93%
